Reference: ChEMBL document CHEMBL1221342, “Synthesis and in vitro antitumor activity of new 4,5-dihydropyrazole derivatives” (Bioorg Med Chem, 2010)

Tests used:
Format in all cases: functional
SK-OV-3 = test: Growth inhibition of human SKOV3 cells after 48 hrs by SRB assay; settings: SK-OV-3, 48 h
Procedure, shortened: (§1)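 NCI 60-cell-line screen. Cells grown in RPMI1640 with 5% fetal calf serum and 2 mM L-glutamine, with inoculum density set by cell line. Preincubated 24 h, then given compound in DMSO at 10^-4 to 10^-8 M (five 10-fold steps) for 48 h continuous exposure. Growth measured by SRB protein assay. GI50, TGI and LC50 reported as –log molar.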

UO-31 = test: Growth inhibition of human UO31 cells after 48 hrs by SRB assay; settings: UO-31, 48 h; procedure, shortened: as §1
NCI/ADR-RES = test: Growth inhibition of human NCI/ADR-RES cells after 48 hrs by SRB assay; procedure, shortened: as §1
Malme-3M = test: Growth inhibition of human MALME-3M cells after 48 hrs by SRB assay; procedure, shortened: as §1
EKVX = test: Growth inhibition of human EKVX cells after 48 hrs by SRB assay; procedure, shortened: as §1
SNB-75 = test: Growth inhibition of human SNB75 cells after 48 hrs by SRB assay; settings: SNB-75, 48 h; procedure, shortened: as §1
M14 = test: Growth inhibition of human M14 cells after 48 hrs by SRB assay; settings: M14, 48 h; procedure, shortened: as §1
U-251 = test: Growth inhibition of human U251 cells after 48 hrs by SRB assay; settings: U-251, 48 h; procedure, shortened: as §1
OVCAR-3 = test: Growth inhibition of human OVCAR-3 cells after 48 hrs by SRB assay; settings: OVCAR-3, 48 h; procedure, shortened: as §1
SK-MEL-5 = test: Growth inhibition of human SK-MEL-5 cells after 48 hrs by SRB assay; settings: SK-MEL-5, 48 h; procedure, shortened: as §1
SK-MEL-28 = test: Growth inhibition of human SK-MEL-28 cells after 48 hrs by SRB assay; settings: SK-MEL-28, 48 h; procedure, shortened: as §1
PC-3 = test: Growth inhibition of human PC3 cells after 48 hrs by SRB assay; settings: PC-3, 48 h; procedure, shortened: as §1
DU-145 = test: Growth inhibition of human DU145 cells after 48 hrs by SRB assay; settings: DU-145, 48 h; procedure, shortened: as §1
MDA-MB-468 = test: Growth inhibition of human MDA-MB-468 cells after 48 hrs by SRB assay; settings: MDA-MB-468, 48 h; procedure, shortened: as §1
HCC 2998 = test: Growth inhibition of human HCC2998 cells after 48 hrs by SRB assay; settings: HCC 2998, 48 h; procedure, shortened: as §1
[1] = Growth inhibition of human […] cells after 48 hrs by SRB assay; procedure, shortened: as §1
TK-10 = test: Growth inhibition of human TK10 cells after 48 hrs by SRB assay; settings: TK-10, 48 h; procedure, shortened: as §1
CAKI-1 = test: Growth inhibition of human Caki1 cells after 48 hrs by SRB assay; settings: CAKI-1, 48 h; procedure, shortened: as §1
RXF 393 = test: Growth inhibition of human RXF393 cells after 48 hrs by SRB assay; settings: RXF 393, 48 h; procedure, shortened: as §1
NCI-H322M = test: Growth inhibition of human NCI-H322M cells after 48 hrs by SRB assay; procedure, shortened: as §1
OVCAR-4 = test: Growth inhibition of human OVCAR4 cells after 48 hrs by SRB assay; settings: OVCAR-4, 48 h; procedure, shortened: as §1
UACC-62 = test: Growth inhibition of human UACC62 cells after 48 hrs by SRB assay; settings: UACC-62, 48 h; procedure, shortened: as §1
HCT-15 = test: Growth inhibition of human HCT15 cells after 48 hrs by SRB assay; settings: HCT-15, 48 h; procedure, shortened: as §1
HOP-62 = test: Growth inhibition of human HOP62 cells after 48 hrs by SRB assay; settings: HOP-62, 48 h; procedure, shortened: as §1
MCF7 = test: Growth inhibition of human MCF7 cells after 48 hrs by SRB assay; settings: MCF7, 48 h; procedure, shortened: as §1
SR = test: Growth inhibition of human SR cells after 48 hrs by SRB assay; procedure, shortened: as §1
NCI-H460 = test: Growth inhibition of human NCI-H460 cells after 48 hrs by SRB assay; settings: NCI-H460, 48 h; procedure, shortened: as §1
OVCAR-8 = test: Growth inhibition of human OVCAR8 cells after 48 hrs by SRB assay; settings: OVCAR-8, 48 h; procedure, shortened: as §1
786-0 = test: Growth inhibition of human 786-0 cells after 48 hrs by SRB assay; settings: 786-0, 48 h; procedure, shortened: as §1
BT-549 = test: Growth inhibition of human BT549 cells after 48 hrs by SRB assay; settings: BT-549, 48 h; procedure, shortened: as §1
HL-60(TB) = test: Growth inhibition of human HL-60(TB) cells after 48 hrs by SRB assay; settings: HL-60, 48 h
Procedure, shortened: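 NCI 60-cell-line screen: cells grown in RPMI1640 with 5% fetal calf serum and 2 mM L-glutamine, preincubated 24 h, then exposed to compound in DMSO at five concentrations (10^-4 to 10^-8 M) for 48 h continuous exposure. Growth estimated by sulforhodamine B protein assay; reported as pGI50 (-log molar concentration inhibiting net cell growth by 50%).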

CCRF-CEM = test: Growth inhibition of human CCRF-CEM cells after 48 hrs by SRB assay; procedure, shortened: as §1
SF-295 = test: Growth inhibition of human SF295 cells after 48 hrs by SRB assay; settings: SF-295, 48 h; procedure, shortened: as §1
SF-539 = test: Growth inhibition of human SF539 cells after 48 hrs by SRB assay; settings: SF-539, 48 h; procedure, shortened: as §1
IGROV-1 = test: Growth inhibition of human IGROV1 cells after 48 hrs by SRB assay; settings: IGROV-1, 48 h; procedure, shortened: as §1
[2] = Growth inhibition of human Hs 578T cells after 48 hrs by SRB assay; procedure, shortened: as §1

COc1ccc(C2CC(c3cc(OC)c(OC)c(OC)c3)=NN2)cc1 (stereo unspecified)
63.1 µM: TGI (MDA-MB-468; read-out: pTGI (converted)) | TGI (CAKI-1; read-out: pTGI (converted))
79.4 µM: GI50 (NCI-H322M)
3.98 µM: GI50 (SNB-75) | GI50 (U-251) | GI50 (OVCAR-3) | GI50 (SK-MEL-5) | GI50 (MDA-MB-468) | TGI (SR; read-out: pTGI (converted))
2.51 µM: GI50 (MCF7)
7.94 µM: GI50 (CAKI-1) | GI50 (UACC-62) | GI50 (BT-549)
20 µM: TGI ([1]; read-out: pTGI (converted)) | GI50 (786-0)
> 100 µM: TGI (SK-OV-3; read-out: pTGI (converted)) | TGI (UO-31; read-out: pTGI (converted)) | TGI (NCI/ADR-RES; read-out: pTGI (converted)) | TGI (Malme-3M; read-out: pTGI (converted)) | TGI (EKVX; read-out: pTGI (converted)) | TGI (M14; read-out: pTGI (converted)) | TGI (U-251; read-out: pTGI (converted)) | TGI (SK-MEL-28; read-out: pTGI (converted)) | TGI (PC-3; read-out: pTGI (converted)) | TGI (DU-145; read-out: pTGI (converted)) | TGI (TK-10; read-out: pTGI (converted)) | TGI (RXF 393; read-out: pTGI (converted)) | TGI (NCI-H322M; read-out: pTGI (converted)) | TGI (OVCAR-4; read-out: pTGI (converted)) | TGI (UACC-62; read-out: pTGI (converted)) | TGI (HCT-15; read-out: pTGI (converted)) | TGI (HOP-62; read-out: pTGI (converted)) | TGI (OVCAR-8; read-out: pTGI (converted)) | TGI (786-0; read-out: pTGI (converted)) | TGI (BT-549; read-out: pTGI (converted)) | TGI (CCRF-CEM; read-out: pTGI (converted)) | TGI (SF-295; read-out: pTGI (converted)) | TGI (IGROV-1; read-out: pTGI (converted)) | TGI ([2]; read-out: pTGI (converted))
6.31 µM: GI50 (NCI/ADR-RES) | GI50 (PC-3) | GI50 (CCRF-CEM) | GI50 (SF-539) | GI50 (IGROV-1)
25.1 µM: GI50 (Malme-3M) | TGI (SK-MEL-5; read-out: pTGI (converted)) | TGI (MCF7; read-out: pTGI (converted)) | GI50 (OVCAR-8)
15.8 µM: GI50 [2]
3.16 µM: GI50 [1] | GI50 (HCT-15) | GI50 (NCI-H460)
1 µM: GI50 (SR)
5.01 µM: GI50 (UO-31) | GI50 (SF-295)
50.1 µM: TGI (OVCAR-3; read-out: pTGI (converted))
30.2 µM: TGI (NCI-H460; read-out: pTGI (converted))
12.6 µM: GI50 (SK-OV-3) | GI50 (M14) | GI50 (OVCAR-4) | TGI (HL-60(TB); read-out: pTGI (converted))
39.8 µM: GI50 (SK-MEL-28) | TGI (HCC 2998; read-out: pTGI (converted)) | GI50 (TK-10) | TGI (SF-539; read-out: pTGI (converted))
10 µM: GI50 (EKVX) | GI50 (HCC 2998) | GI50 (RXF 393)
31.6 µM: GI50 (DU-145) | GI50 (HOP-62)
2 µM: GI50 (HL-60(TB))
